Measured values published in ChEMBL document CHEMBL5058577, “EUbOPEN Chemogenomics Library 2 (Multiplex)” (2022).

Tested on: HEK-293T
Experiment: Multiplex assay against HEK293T
Type: toxicity, cell-based
Conditions: human
In short: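 Per cents of healthy-nucleus cells form the tubulin, mitochondrial-mass and membrane-permeability phenotype values. Live cells were stained at seeding with Hoechst33342, BioTracker Green Microtubule Cytoskeleton Dye, MitoTracker Red and Annexin V Alexa Fluor 680. After compound addition they were imaged on a CQ1 microscope at 37°C and 5% CO2, and CellPathfinder machine-learning gating split them into Hoechst high-intensity objects or normal cells, normal cells into healthy, pyknosed or fragmented nuclei, and pyknosed cells into mitotic or apoptotic.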

[1] = 12 h, 1 µM, compound concentration 1 uM, replicate 1
[2] = 12 h, 1 µM, compound concentration 1 uM, replicate 2
[3] = 12 h, 10 µM, compound concentration 10 uM, replicate 1
[4] = 12 h, 10 µM, compound concentration 10 uM, replicate 2
[5] = 24 h, 1 µM, compound concentration 1 uM, replicate 1
[6] = 24 h, 1 µM, compound concentration 1 uM, replicate 2
[7] = 24 h, 10 µM, compound concentration 10 uM, replicate 1
[8] = 24 h, 10 µM, compound concentration 10 uM, replicate 2
[9] = 48 h, 1 µM, compound concentration 1 uM, replicate 1
[10] = 48 h, 1 µM, compound concentration 1 uM, replicate 2
[11] = 48 h, 10 µM, compound concentration 10 uM, replicate 1
[12] = 48 h, 10 µM, compound concentration 10 uM, replicate 2

For `O=C(CCCc1ccccc1)Nc1nc2ccccc2c(=O)s1`, which “Population Apoptotic (%)” value [1] is on record?
Its value is 30%.

What about the “Population Fragmented Nuclei (%)” value [1] of the same compound?
The value was 4%.

And the “Population Healthy Nuclei (%)” value [1]?
Its value is 83%.

And the “Population Hoechst High Intensity Objects (%)” value [1]?
Its value is 6%.

And the “Population Membrane Permeable-Phenotype (%)” value [1]?
Its value is 0%.

What about the “Population Mitochondria Different-Phenotype (%)” value [1] of the same compound?
Its value is 37%.

What about the “Population Mitotic Cells (%)” value [1] of the same compound?
Its value is 70%.

What about the “Population Normal (%)” value [1] of the same compound?
Its value is 93%.

And the “Population Pyknosed Nuclei (%)” value [1]?
Its value is 11%.

And the “Population Tubulin-Different-Phenotype (%)” value [1]?
Its value is 32%.

And the “Total Cell Count” value [1]?
The value was 372.

And the “Population Apoptotic (%)” value [2]?
The value was 43%.

And the “Population Fragmented Nuclei (%)” value [2]?
The value was 7%.

What about the “Population Healthy Nuclei (%)” value [2] of the same compound?
The value was 74%.

And the “Population Hoechst High Intensity Objects (%)” value [2]?
Its value is 13%.

And the “Population Mitochondria Different-Phenotype (%)” value [2]?
The value was 63%.

What about the “Population Mitotic Cells (%)” value [2] of the same compound?
The value was 56%.

What about the “Population Normal (%)” value [2] of the same compound?
Its value is 86%.

And the “Population Pyknosed Nuclei (%)” value [2]?
Its value is 17%.

And the “Population Tubulin-Different-Phenotype (%)” value [2]?
The value was 36%.

What about the “Total Cell Count” value [2] of the same compound?
The value was 267.

What about the “Population Apoptotic (%)” value [3] of the same compound?
The value was 30%.

What about the “Population Fragmented Nuclei (%)” value [3] of the same compound?
Its value is 10%.

And the “Population Healthy Nuclei (%)” value [3]?
Its value is 80%.

What about the “Population Hoechst High Intensity Objects (%)” value [3] of the same compound?
Its value is 9%.

And the “Population Membrane Permeable-Phenotype (%)” value [3]?
The value was 0%.

And the “Population Mitochondria Different-Phenotype (%)” value [3]?
Its value is 47%.

What about the “Population Mitotic Cells (%)” value [3] of the same compound?
The value was 69%.

What about the “Population Normal (%)” value [3] of the same compound?
The value was 90%.

What about the “Population Pyknosed Nuclei (%)” value [3] of the same compound?
Its value is 9%.

And the “Population Tubulin-Different-Phenotype (%)” value [3]?
The value was 27%.

And the “Total Cell Count” value [3]?
Its value is 555.

What about the “Population Apoptotic (%)” value [4] of the same compound?
Its value is 44%.

And the “Population Fragmented Nuclei (%)” value [4]?
The value was 7%.

What about the “Population Healthy Nuclei (%)” value [4] of the same compound?
The value was 74%.

And the “Population Hoechst High Intensity Objects (%)” value [4]?
The value was 27%.

What about the “Population Mitochondria Different-Phenotype (%)” value [4] of the same compound?
The value was 68%.

And the “Population Mitotic Cells (%)” value [4]?
Its value is 55%.

And the “Population Normal (%)” value [4]?
The value was 72%.

What about the “Population Pyknosed Nuclei (%)” value [4] of the same compound?
The value was 17%.

And the “Population Tubulin-Different-Phenotype (%)” value [4]?
Its value is 26%.

And the “Total Cell Count” value [4]?
Its value is 371.

And the “Population Apoptotic (%)” value [5]?
Its value is 20%.

And the “Population Fragmented Nuclei (%)” value [5]?
Its value is 8%.

What about the “Population Healthy Nuclei (%)” value [5] of the same compound?
The value was 81%.

And the “Population Hoechst High Intensity Objects (%)” value [5]?
The value was 5%.

And the “Population Membrane Permeable-Phenotype (%)” value [5]?
The value was 1%.

What about the “Population Mitochondria Different-Phenotype (%)” value [5] of the same compound?
The value was 21%.

What about the “Population Mitotic Cells (%)” value [5] of the same compound?
Its value is 79%.

What about the “Population Normal (%)” value [5] of the same compound?
Its value is 94%.

What about the “Population Pyknosed Nuclei (%)” value [5] of the same compound?
The value was 10%.

What about the “Population Tubulin-Different-Phenotype (%)” value [5] of the same compound?
Its value is 15%.

What about the “Total Cell Count” value [5] of the same compound?
The value was 538.

And the “Population Apoptotic (%)” value [6]?
The value was 45%.

What about the “Population Fragmented Nuclei (%)” value [6] of the same compound?
The value was 9%.

What about the “Population Healthy Nuclei (%)” value [6] of the same compound?
Its value is 78%.

And the “Population Hoechst High Intensity Objects (%)” value [6]?
The value was 8%.

What about the “Population Membrane Permeable-Phenotype (%)” value [6] of the same compound?
The value was 0%.

And the “Population Mitochondria Different-Phenotype (%)” value [6]?
The value was 38%.

What about the “Population Mitotic Cells (%)” value [6] of the same compound?
The value was 54%.

And the “Population Normal (%)” value [6]?
Its value is 91%.

And the “Population Pyknosed Nuclei (%)” value [6]?
The value was 12%.

And the “Population Tubulin-Different-Phenotype (%)” value [6]?
The value was 13%.

And the “Total Cell Count” value [6]?
The value was 370.

What about the “Population Apoptotic (%)” value [7] of the same compound?
The value was 33%.

What about the “Population Fragmented Nuclei (%)” value [7] of the same compound?
Its value is 10%.

What about the “Population Healthy Nuclei (%)” value [7] of the same compound?
Its value is 80%.

What about the “Population Hoechst High Intensity Objects (%)” value [7] of the same compound?
Its value is 6%.

And the “Population Membrane Permeable-Phenotype (%)” value [7]?
The value was 0%.

And the “Population Mitochondria Different-Phenotype (%)” value [7]?
Its value is 38%.

And the “Population Mitotic Cells (%)” value [7]?
The value was 66%.

And the “Population Normal (%)” value [7]?
The value was 93%.

And the “Population Pyknosed Nuclei (%)” value [7]?
The value was 9%.

What about the “Population Tubulin-Different-Phenotype (%)” value [7] of the same compound?
The value was 29%.

And the “Total Cell Count” value [7]?
The value was 661.

What about the “Population Apoptotic (%)” value [8] of the same compound?
Its value is 52%.

And the “Population Fragmented Nuclei (%)” value [8]?
The value was 8%.

And the “Population Hoechst High Intensity Objects (%)” value [8]?
Its value is 24%.

And the “Population Mitochondria Different-Phenotype (%)” value [8]?
The value was 47%.

What about the “Population Mitotic Cells (%)” value [8] of the same compound?
The value was 47%.

And the “Population Normal (%)” value [8]?
Its value is 75%.

What about the “Population Pyknosed Nuclei (%)” value [8] of the same compound?
Its value is 11%.

And the “Population Tubulin-Different-Phenotype (%)” value [8]?
Its value is 20%.

What about the “Total Cell Count” value [8] of the same compound?
Its value is 444.

And the “Population Apoptotic (%)” value [9]?
The value was 20%.

What about the “Population Fragmented Nuclei (%)” value [9] of the same compound?
Its value is 11%.

And the “Population Healthy Nuclei (%)” value [9]?
The value was 82%.

And the “Population Hoechst High Intensity Objects (%)” value [9]?
Its value is 2%.

What about the “Population Membrane Permeable-Phenotype (%)” value [9] of the same compound?
The value was 1%.

And the “Population Mitochondria Different-Phenotype (%)” value [9]?
Its value is 15%.

What about the “Population Mitotic Cells (%)” value [9] of the same compound?
The value was 79%.

And the “Population Normal (%)” value [9]?
The value was 97%.

What about the “Population Pyknosed Nuclei (%)” value [9] of the same compound?
The value was 6%.

And the “Population Tubulin-Different-Phenotype (%)” value [9]?
The value was 11%.

What about the “Total Cell Count” value [9] of the same compound?
The value was 820.

And the “Population Apoptotic (%)” value [10]?
Its value is 38%.

What about the “Population Fragmented Nuclei (%)” value [10] of the same compound?
Its value is 10%.

What about the “Population Healthy Nuclei (%)” value [10] of the same compound?
The value was 80%.

And the “Population Hoechst High Intensity Objects (%)” value [10]?
Its value is 4%.

What about the “Population Membrane Permeable-Phenotype (%)” value [10] of the same compound?
The value was 0%.

And the “Population Mitochondria Different-Phenotype (%)” value [10]?
Its value is 28%.

What about the “Population Mitotic Cells (%)” value [10] of the same compound?
Its value is 61%.

And the “Population Normal (%)” value [10]?
The value was 95%.

What about the “Population Pyknosed Nuclei (%)” value [10] of the same compound?
The value was 8%.

What about the “Population Tubulin-Different-Phenotype (%)” value [10] of the same compound?
The value was 13%.

What about the “Total Cell Count” value [10] of the same compound?
Its value is 534.

What about the “Population Apoptotic (%)” value [11] of the same compound?
The value was 22%.

And the “Population Fragmented Nuclei (%)” value [11]?
Its value is 14%.

What about the “Population Healthy Nuclei (%)” value [11] of the same compound?
Its value is 79%.

And the “Population Hoechst High Intensity Objects (%)” value [11]?
Its value is 4%.

What about the “Population Membrane Permeable-Phenotype (%)” value [11] of the same compound?
The value was 0%.

And the “Population Mitochondria Different-Phenotype (%)” value [11]?
The value was 21%.

And the “Population Mitotic Cells (%)” value [11]?
The value was 77%.

What about the “Population Normal (%)” value [11] of the same compound?
The value was 95%.

What about the “Population Pyknosed Nuclei (%)” value [11] of the same compound?
The value was 6%.

What about the “Population Tubulin-Different-Phenotype (%)” value [11] of the same compound?
Its value is 16%.

What about the “Total Cell Count” value [11] of the same compound?
Its value is 984.

What about the “Population Apoptotic (%)” value [12] of the same compound?
The value was 68%.

What about the “Population Fragmented Nuclei (%)” value [12] of the same compound?
Its value is 13%.

What about the “Population Healthy Nuclei (%)” value [12] of the same compound?
The value was 77%.

And the “Population Hoechst High Intensity Objects (%)” value [12]?
Its value is 11%.

What about the “Population Membrane Permeable-Phenotype (%)” value [12] of the same compound?
Its value is 1%.

And the “Population Mitochondria Different-Phenotype (%)” value [12]?
The value was 30%.

What about the “Population Mitotic Cells (%)” value [12] of the same compound?
Its value is 31%.

And the “Population Normal (%)” value [12]?
The value was 88%.

What about the “Population Pyknosed Nuclei (%)” value [12] of the same compound?
The value was 9%.

And the “Total Cell Count” value [12]?
Its value is 567.
